Assay [1] relates to Staphylococcus aureus. Nature of the assay: Antimicrobial activity against methicillin-sensitive Staphylococcus aureus ATCC 29213 assessed as reduction in microbial growth after 24 hrs by microdilution method. It is filed as functional. The method in brief: (§1)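 Bacterial MICs by CLSI M7 broth microdilution on ATCC strains. Concentrations ran from 256 to 0.5 µg/mL, with 24 h incubation at 35 °C. MIC is the lowest concentration with no visible growth. Duplicate assays.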
(In general: In broth dilution the organism is exposed to a series of concentrations in liquid medium.)

In assay [2] the test system is Staphylococcus aureus. Briefly: Antimicrobial activity against methicillin-resistant Staphylococcus aureus ATCC 33591 assessed as reduction in microbial growth after 24 hrs by microdilution method. It is filed as functional. The procedure, abridged:
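Broth microdilution per CLSI M7; test range 256 to 0.5 µg/mL; plates incubated at 35 °C and read at 24 h for bacteria; MIC taken as lowest concentration preventing visible growth in the wells; run in duplicate.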

The test system of a further assay is Trichophyton rubrum. Briefly: Antifungal activity against Trichophyton rubrum SNB-TR1 assessed as reduction in microbial growth after 5 days by microdilution method. The class given is functional. The settings on record: SNB-TR1, 120 h, time 5 day. The method in brief: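 CLSI M38 broth microdilution on a clinical dermatophyte isolate. Serial dilutions from 256 to 0.5 µg/mL, incubated at 35 °C and read after 5 days. MIC is the lowest concentration preventing visible growth. Run in duplicate.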

The subject of a further assay is Escherichia coli. Nature of the assay: Antimicrobial activity against Escherichia coli ATCC 25922 assessed as reduction in microbial growth after 24 hrs by microdilution method. It is filed as functional. The procedure, abridged:
as §1

Assay [3] deals with Candida albicans. Nature of the assay: Antifungal activity against Candida albicans ATCC 10231 assessed as reduction in microbial growth after 48 h by microdilution method. The settings on record: ATCC 10231, 48 h.
Assay [4] deals with Candida albicans. Briefly: Antifungal activity against Candida albicans ATCC 10231 assessed as reduction in microbial growth after 5 days by microdilution method. It is filed as functional. The settings on record: ATCC 10231, 120 h, time 5 day.
In another assay the test system is MRC5. Briefly: Cytotoxicity against human MRC5 cells assessed as reduction in cell viability after 72 hrs by CellTiter Glo assay. It is filed as cell-based. The settings on record: MRC5, 72 h. The method in brief:
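Lung fibroblasts from ATCC, grown in DMEM with 10% FCS and 1% glutamine at 37 °C under 5% CO2, were seeded at 3 × 10^3 cells/well. After 24 h they were dosed at 10 final concentrations by serial dilution in medium, with vehicle controls. After 72 h, viability was read by CellTiter Glo luminescence (15 min). Triplicate runs; IC50 from four- or five-parameter logistic fits.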
A general note: Cellular ATP, detected with luciferase, serves as a proxy for viable cell number.

The MIC is the smallest concentration in the dilution series that meets the test's criterion for growth inhibition. The term IC50 denotes the concentration that inhibits the measured activity by half.

As for `Cc1onc(-c2ccccc2)c1C(=O)N[C@@H]1C(=O)N2[C@@H]1SC(C)(C)[C@@H]2C(=O)O` [OXACILLIN], the MIC in the assay with Staphylococcus aureus [1] worked out at 0.25 µg/mL.
`C/C=C/[C@@H]1C=C[C@@H]2C[C@H](CO)CC[C@H]2[C@]1(C)/C(O)=C1\C(=O)N[C@@H]([C@@H](C)O)C1=O`: the MIC in the assay with Staphylococcus aureus [1], with Staphylococcus aureus [2], with Trichophyton rubrum, in the assay with Escherichia coli and in the assay on Candida albicans [3] was above 256 µg/mL throughout.
Consider `OC(Cn1cncn1)(Cn1cncn1)c1ccc(F)cc1F` [FLUCONAZOLE], for which the minimal inhibitory concentration (MIC) is 1 µg/mL in the assay on Candida albicans [4] and 4 µg/mL in the assay on Trichophyton rubrum.
For `C/C=C/[C@@H]1C=C[C@@H]2C[C@H](C)CC[C@H]2[C@]1(C)/C(O)=C1\C(=O)N[C@@H]([C@@H](C)O)C1=O`, the MIC in the assay with Staphylococcus aureus [1] is 8 µg/mL; in the assay on Staphylococcus aureus [2], 16 µg/mL; in the assay with Trichophyton rubrum, 64 µg/mL; with Escherichia coli, above 256 µg/mL; with Candida albicans [3], 128 µg/mL. The concentration for half-maximal inhibition (IC50) with MRC5 is 50.3 µM.
As to GENTAMICIN, the MIC in the assay with Escherichia coli worked out at 8 µg/mL.
`C/C=C/[C@@H]1C=C[C@@H]2C[C@H](CO)CC[C@H]2[C@]1(C)/C(O)=C1\C(=O)N[C@@H]([C@H](C)O)C1=O`: the minimal inhibitory concentration (MIC) in the assay with Staphylococcus aureus [1] is above 256 µg/mL; with Staphylococcus aureus [2] it was above 256 µg/mL; with Trichophyton rubrum, above 256 µg/mL; in the assay on Escherichia coli, 256 µg/mL; in the assay with Candida albicans [3], above 256 µg/mL.
Consider `C/C=C/[C@@H]1C=C[C@@H]2C[C@H](C)CC[C@H]2[C@]1(C)/C(O)=C1\C(=O)N[C@@H]([C@H](C)O)C1=O`, for which the MIC in the assay on Staphylococcus aureus [1] was 2 µg/mL; in the assay on Staphylococcus aureus [2], 2 µg/mL; in the assay with Trichophyton rubrum, 32 µg/mL; in the assay on Escherichia coli, above 256 µg/mL; with Candida albicans [3], 16 µg/mL. Further, the IC50 in the assay on MRC5 was found to be 40 µM.
As for `C/C=C1\NC(=O)C(C(=O)[C@@]2(C)[C@@H]3CC[C@@H](CO)C[C@H]3C=C[C@H]2/C=C/C)=C1O`, the minimum inhibitory concentration (MIC) was 64 µg/mL with Staphylococcus aureus [1]; 128 µg/mL with Staphylococcus aureus [2]; above 256 µg/mL in the assay with Trichophyton rubrum; above 256 µg/mL with Escherichia coli; above 256 µg/mL in the assay with Candida albicans [3]. Besides, the IC50 in the assay with MRC5 was 106 µM.
With `C/C=C1\NC(=O)C(C(=O)[C@@]2(C)[C@@H]3CC[C@@H](C)C[C@H]3C=C[C@H]2/C=C/C)=C1O`, the MIC is 2 µg/mL in the assay with Staphylococcus aureus [1]; 1 µg/mL in the assay on Staphylococcus aureus [2]; 32 µg/mL in the assay on Trichophyton rubrum; above 256 µg/mL in the assay with Escherichia coli; 32 µg/mL in the assay on Candida albicans [3]. The IC50 with MRC5 came out at 24.2 µM.

Source of the values: ChEMBL document CHEMBL4699552, “Paecilosetin Derivatives as Potent Antimicrobial Agents from Isaria farinosa” (J Nat Prod, 2020).
